Test results from PMC3362663 (Bioorganic & medicinal chemistry letters, 2012).

What was measured:
type I PKA holoenzyme = assay: Counter-screen: type I PKA holoenzyme activity; type: biochemical; conditions: 25 μM compound, 100 μM cAMP
type II PKA holoenzyme = assay: Counter-screen: type II PKA holoenzyme activity; type: biochemical; conditions: 25 μM compound, 100 μM cAMP
Epac2 [1] = target: T1, Epac2 (Mus musculus, UniProt Q9EQZ6); assay: 8-NBD-cAMP competition binding to Epac2, dose-dependent titration
T1 sequence (Q9EQZ6 1-993 isoform Q9EQZ6-3): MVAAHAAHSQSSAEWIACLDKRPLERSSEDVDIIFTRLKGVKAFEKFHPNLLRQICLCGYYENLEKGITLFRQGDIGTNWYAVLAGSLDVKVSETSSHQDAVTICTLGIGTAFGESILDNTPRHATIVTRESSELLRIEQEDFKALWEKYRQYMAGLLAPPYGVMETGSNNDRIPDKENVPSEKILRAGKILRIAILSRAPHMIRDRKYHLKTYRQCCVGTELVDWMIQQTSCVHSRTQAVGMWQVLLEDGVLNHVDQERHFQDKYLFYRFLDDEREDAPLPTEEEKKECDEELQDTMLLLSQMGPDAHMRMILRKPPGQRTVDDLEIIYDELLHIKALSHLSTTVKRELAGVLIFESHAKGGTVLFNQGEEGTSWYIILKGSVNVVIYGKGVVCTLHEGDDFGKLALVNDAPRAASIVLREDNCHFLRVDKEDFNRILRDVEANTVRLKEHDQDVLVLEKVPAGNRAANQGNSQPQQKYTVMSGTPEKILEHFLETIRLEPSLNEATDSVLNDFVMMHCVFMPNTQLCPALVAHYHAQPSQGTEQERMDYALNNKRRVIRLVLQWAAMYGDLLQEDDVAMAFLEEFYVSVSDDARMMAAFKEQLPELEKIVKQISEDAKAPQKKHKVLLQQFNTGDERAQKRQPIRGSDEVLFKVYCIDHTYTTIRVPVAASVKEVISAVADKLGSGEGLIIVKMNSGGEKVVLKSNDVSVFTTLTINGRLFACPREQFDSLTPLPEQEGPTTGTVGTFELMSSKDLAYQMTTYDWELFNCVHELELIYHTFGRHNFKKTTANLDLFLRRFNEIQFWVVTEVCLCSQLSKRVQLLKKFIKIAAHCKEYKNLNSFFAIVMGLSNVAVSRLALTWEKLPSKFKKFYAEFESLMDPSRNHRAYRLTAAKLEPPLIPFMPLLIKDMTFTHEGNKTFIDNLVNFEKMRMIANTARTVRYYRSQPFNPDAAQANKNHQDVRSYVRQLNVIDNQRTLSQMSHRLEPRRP

Epac1 = target: T2, Epac1 (Homo sapiens, UniProt O95398); assay: cAMP-mediated Epac1 GEF activity; type: biochemical; conditions: for Inhibition of Epac1 GEF (Rap1-GDP exchange) activity: 25 μM compound in the presence of equal concentration (25 μM) of cAMP
T2 sequence (O95398 1-923): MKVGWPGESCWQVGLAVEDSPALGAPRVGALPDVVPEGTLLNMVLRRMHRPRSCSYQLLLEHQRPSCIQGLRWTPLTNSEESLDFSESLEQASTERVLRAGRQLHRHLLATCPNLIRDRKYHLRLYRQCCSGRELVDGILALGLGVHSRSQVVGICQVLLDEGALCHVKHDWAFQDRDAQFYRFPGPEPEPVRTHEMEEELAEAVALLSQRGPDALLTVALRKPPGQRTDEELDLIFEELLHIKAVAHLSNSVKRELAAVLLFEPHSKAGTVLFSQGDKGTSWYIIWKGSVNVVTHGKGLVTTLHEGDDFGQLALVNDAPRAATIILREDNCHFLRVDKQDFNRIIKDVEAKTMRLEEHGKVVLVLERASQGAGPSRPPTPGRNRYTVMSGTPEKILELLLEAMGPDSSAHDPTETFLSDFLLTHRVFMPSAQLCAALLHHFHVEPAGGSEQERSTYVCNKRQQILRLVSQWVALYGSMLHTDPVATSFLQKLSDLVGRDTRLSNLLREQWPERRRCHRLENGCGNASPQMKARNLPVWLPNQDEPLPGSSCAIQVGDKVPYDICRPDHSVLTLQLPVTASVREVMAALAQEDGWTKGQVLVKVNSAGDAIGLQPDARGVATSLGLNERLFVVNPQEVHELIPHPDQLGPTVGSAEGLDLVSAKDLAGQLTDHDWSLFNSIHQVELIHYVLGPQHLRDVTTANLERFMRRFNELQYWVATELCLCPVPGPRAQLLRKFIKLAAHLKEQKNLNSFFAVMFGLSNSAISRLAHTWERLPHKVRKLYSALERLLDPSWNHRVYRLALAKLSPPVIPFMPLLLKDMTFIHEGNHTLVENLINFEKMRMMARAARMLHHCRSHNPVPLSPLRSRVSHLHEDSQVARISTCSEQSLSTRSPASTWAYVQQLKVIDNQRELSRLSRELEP

HEK293/Epac1 cells = assay: Epac1-mediated Akt/PKB phosphorylation; type: cell-based; conditions: 10 μM, 5 min pretreatment before 10 μM 007-AM
In short: (§1)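 HEK293 cells ectopically expressing Epac1 or Epac2 were pretreated, or not, with 10 μM test compound and then stimulated with 10 μM 007-AM. Cell lysates were analysed by Western blot with anti-phospho-Ser473 and anti-phospho-Thr308 PKB antibodies.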

HEK293/Epac2 cells = assay: Epac2-mediated Akt/PKB phosphorylation; type: cell-based; conditions: 10 μM, 5 min pretreatment before 10 μM 007-AM
In short: as §1

Epac2 [2] = target: T1, Epac2; assay: cAMP-mediated Epac2 GEF activity, purified recombinant full-length protein; type: biochemical; conditions: for Inhibition of Epac2 GEF activity: 25 μM compound in the presence of equal concentration (25 μM) of cAMP
[3] = 25 μM in the presence of equal molar concentration of cAMP, unpublished data

O=S(=O)(NCCNC/C=C/c1ccc(Br)cc1)c1cccc2cnccc12 [H89, reference compound]
Effect on cAMP-induced type I PKA holoenzyme activation (type I PKA holoenzyme): blocked the type I or II PKA activities completely | Effect on cAMP-induced type II PKA holoenzyme activation (type II PKA holoenzyme): blocked the type I or II PKA activities completely

N#Cc1c(C2CCCCC2)nc(Nc2ccc(Cl)cc2)[nH]c1=O [8b]
IC50 (Epac2 [1]): > 300 µM

Cc1ccc(C)c(CSc2nc(C3CCCC3)c(C#N)c(=O)[nH]2)c1 [6h, 4-Cyclopentyl-2-(2,5-dimethyl-benzylsulfanyl)-6-oxo-1,6-dihydro-pyrimidine-5-carbonitrile]
Effect on cAMP-induced type I PKA holoenzyme activation (type I PKA holoenzyme): not to alter | Inhibition of Epac1 GEF (Rap1-GDP exchange) activity (Epac1): inhibit Epac1-mediated Rap1-GDP exchange activity | Block of Epac1-mediated Akt phosphorylation (HEK293/Epac1 cells): completely blocked | Effect on cAMP-induced type II PKA holoenzyme activation (type II PKA holoenzyme): not to alter | Block of Epac2-mediated Akt phosphorylation (HEK293/Epac2 cells): completely blocked | Inhibition of Epac2 GEF activity (Epac2 [2]): inhibit Epac2 GEF activity to basal levels

Cc1ccc(C)c(CSc2nc(C3CCCCC3)c(C#N)c(=O)[nH]2)c1 [compound 1]
Inhibition of Epac1 activity (Epac1; [3]): completely inhibiting | Inhibition of Epac2 activity (Epac2 [2]; [3]): completely inhibiting

N#Cc1c(C2CCCCC2)nc(S)[nH]c1=O [5a]
IC50 (Epac2 [1]): > 300 µM | Relative Potency (RA) (Epac2 [1]; RA = IC50, cAMP/IC50, compound): <0.16

Cc1cc(C)c(NC(=O)CSc2nc(C3CCCCC3)c(C#N)c(=O)[nH]2)c(C)c1 [11b]
IC50 (Epac2 [1]): > 300 µM

Cc1ccc(NC(=O)CSc2nc(C3CCCCC3)c(C#N)c(=O)[nH]2)cc1 [11c]
IC50 (Epac2 [1]): > 300 µM

Cc1ccc(C)c(CSc2nc(C3CCNCC3)c(C#N)c(=O)[nH]2)c1 [6k]
IC50 (Epac2 [1]): > 300 µM

Cc1ccc(C)c(CSc2nc(C3CC3)c(C#N)c(=O)[nH]2)c1 [6g, 4-Cyclopropyl-2-(2,5-dimethylbenzylsulfanyl)-6-oxo-1,6-dihydro-pyrimidine-5-carbonitrile]
Effect on cAMP-induced type I PKA holoenzyme activation (type I PKA holoenzyme): not to alter | Inhibition of Epac1 GEF (Rap1-GDP exchange) activity (Epac1): more Epac2-specific | Block of Epac1-mediated Akt phosphorylation (HEK293/Epac1 cells): completely blocked | Effect on cAMP-induced type II PKA holoenzyme activation (type II PKA holoenzyme): not to alter | Block of Epac2-mediated Akt phosphorylation (HEK293/Epac2 cells): completely blocked | Inhibition of Epac2 GEF activity (Epac2 [2]): inhibit Epac2 GEF activity to basal levels

N#Cc1c(C2CCCCC2)nc(SCC(=O)O)[nH]c1=O [compound 10]
IC50 (Epac2 [1]): > 300 µM

N#Cc1c(C2CCCCC2)nc(SCC(=O)Nc2ccccc2)[nH]c1=O [11a]
IC50 (Epac2 [1]): > 300 µM

N#Cc1c(C2CCCCC2)nc(Nc2ccccc2)[nH]c1=O [8a]
IC50 (Epac2 [1]): > 300 µM
